The values below come from ChEMBL document CHEMBL1151781, “Selectivity of inhibitors of endocannabinoid biosynthesis evaluated by activity-based protein profiling” (Bioorg Med Chem Lett, 2008).

The target of test [1] is Platelet-activating factor acetylhydrolase (Homo sapiens, UniProt Q13093). The test can be described thus: Inhibition of recombinant PLA2g7 transfected in HEK293T cells by SDS-PAGE using rhodamine-tagged FP probe. Format: cell-based, HEK-293T. In a few lines: (§1)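 HEK293T cells were transfected with cDNA for the target hydrolase. The transfected proteome was treated with inhibitor across 0.01-100 μM, then labeled with rhodamine-tagged fluorophosphonate probe (FP-Rh). Loss of probe labeling was read to give IC50. Values are means ± standard errors of three independent experiments.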
Sequence of Platelet-activating factor acetylhydrolase (Q13093 whole entry): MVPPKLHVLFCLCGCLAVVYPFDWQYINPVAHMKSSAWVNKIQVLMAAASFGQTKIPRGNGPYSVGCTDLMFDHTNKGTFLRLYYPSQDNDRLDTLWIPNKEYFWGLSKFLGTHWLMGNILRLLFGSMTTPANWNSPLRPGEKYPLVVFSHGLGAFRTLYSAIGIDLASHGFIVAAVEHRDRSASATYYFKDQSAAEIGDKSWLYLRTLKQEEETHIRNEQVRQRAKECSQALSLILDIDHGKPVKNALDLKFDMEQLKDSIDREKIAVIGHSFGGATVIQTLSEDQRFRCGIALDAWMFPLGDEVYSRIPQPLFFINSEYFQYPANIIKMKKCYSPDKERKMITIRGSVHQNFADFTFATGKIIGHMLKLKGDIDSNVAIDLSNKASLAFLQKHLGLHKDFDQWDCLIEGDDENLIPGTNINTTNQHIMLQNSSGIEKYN

Test [2] concerns the target Diacylglycerol lipase-beta (Homo sapiens) (UniProt Q8NCG7). The test can be described thus: Inhibition of recombinant DAGLbeta overexpressed in african green monkey COS7 cells assessed as accumulation of 2-arachidonoylglycerol […]. It counts as cell-based. The note with it: COS-7.
For test [3], the target named is Phosphatidylserine lipase ABHD16A (Homo sapiens, UniProt O95870). Description: Inhibition of recombinant BAT5 transfected in HEK293T cells by SDS-PAGE using rhodamine-tagged FP probe. Format: cell-based, HEK-293T. The gist of the method: as §1
Sequence of Phosphatidylserine lipase ABHD16A (O95870 whole entry): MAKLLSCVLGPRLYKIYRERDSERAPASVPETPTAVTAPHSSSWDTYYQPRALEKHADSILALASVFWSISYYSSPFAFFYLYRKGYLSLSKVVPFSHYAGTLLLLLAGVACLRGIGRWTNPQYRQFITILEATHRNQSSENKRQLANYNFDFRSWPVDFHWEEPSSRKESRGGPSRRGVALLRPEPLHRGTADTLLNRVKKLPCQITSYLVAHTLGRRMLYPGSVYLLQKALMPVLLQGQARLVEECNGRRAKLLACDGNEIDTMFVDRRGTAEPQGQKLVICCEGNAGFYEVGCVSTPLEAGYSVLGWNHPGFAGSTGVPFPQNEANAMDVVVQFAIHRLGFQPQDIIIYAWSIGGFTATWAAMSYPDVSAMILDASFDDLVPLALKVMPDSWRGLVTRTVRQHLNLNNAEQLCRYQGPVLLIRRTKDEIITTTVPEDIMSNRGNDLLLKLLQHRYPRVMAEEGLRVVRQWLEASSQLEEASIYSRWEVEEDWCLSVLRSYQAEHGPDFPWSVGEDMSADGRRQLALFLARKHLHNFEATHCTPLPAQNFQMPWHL
Test [4] addresses Monoacylglycerol lipase ABHD6 (Mus musculus) (UniProt Q8R2Y0). The test can be described thus: Inhibition of ABHD6 in mouse brain at 0.01 to 100 uM treated for 30 mins by SDS-PAGE using rhodamine-tagged FP probe. Format: tissue-based. In a few lines:
(§2)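 Mouse brain membrane proteome preincubated with inhibitor across 0.01-100 μM for 30 min. A rhodamine-tagged fluorophosphonate probe (FP-Rh) was then added for 60 min. Samples were resolved by SDS-PAGE, and probe labeling of each hydrolase band was read by in-gel fluorescence scanning.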

Test [5] has as its target T1, Phosphatidylserine lipase ABHD16A (Mus musculus) (UniProt Q9Z1Q2).
T1 sequence (whole entry): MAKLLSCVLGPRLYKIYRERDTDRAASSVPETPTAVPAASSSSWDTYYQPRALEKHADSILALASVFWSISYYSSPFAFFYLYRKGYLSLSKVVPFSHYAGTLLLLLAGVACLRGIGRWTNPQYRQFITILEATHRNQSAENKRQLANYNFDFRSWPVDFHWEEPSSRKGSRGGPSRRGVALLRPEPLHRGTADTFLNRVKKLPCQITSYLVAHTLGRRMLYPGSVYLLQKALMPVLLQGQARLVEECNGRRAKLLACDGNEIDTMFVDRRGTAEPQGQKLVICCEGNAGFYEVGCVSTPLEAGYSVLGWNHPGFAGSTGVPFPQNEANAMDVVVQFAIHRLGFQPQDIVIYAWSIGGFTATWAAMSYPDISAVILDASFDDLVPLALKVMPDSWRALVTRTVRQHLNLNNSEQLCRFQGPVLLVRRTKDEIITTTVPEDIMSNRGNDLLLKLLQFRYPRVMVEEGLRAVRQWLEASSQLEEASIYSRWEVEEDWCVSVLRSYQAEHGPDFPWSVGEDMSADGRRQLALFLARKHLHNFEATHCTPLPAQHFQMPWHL
Description: Inhibition of BAT5 in mouse brain at 0.01 to 100 uM treated for 30 mins by SDS-PAGE using rhodamine-tagged FP probe. Format: tissue-based. The gist of the method: as §2

For test [6], the target named is Diacylglycerol lipase-alpha (Homo sapiens) (UniProt Q9Y4D2). The test can be described thus: Inhibition of recombinant DAGLalpha overexpressed in african green monkey COS7 cells assessed as accumulation of 2-arachidonoylglycerol […]. It counts as cell-based. Particulars: COS-7.
Sequence of Diacylglycerol lipase-alpha (Homo sapiens) (Q9Y4D2 whole entry): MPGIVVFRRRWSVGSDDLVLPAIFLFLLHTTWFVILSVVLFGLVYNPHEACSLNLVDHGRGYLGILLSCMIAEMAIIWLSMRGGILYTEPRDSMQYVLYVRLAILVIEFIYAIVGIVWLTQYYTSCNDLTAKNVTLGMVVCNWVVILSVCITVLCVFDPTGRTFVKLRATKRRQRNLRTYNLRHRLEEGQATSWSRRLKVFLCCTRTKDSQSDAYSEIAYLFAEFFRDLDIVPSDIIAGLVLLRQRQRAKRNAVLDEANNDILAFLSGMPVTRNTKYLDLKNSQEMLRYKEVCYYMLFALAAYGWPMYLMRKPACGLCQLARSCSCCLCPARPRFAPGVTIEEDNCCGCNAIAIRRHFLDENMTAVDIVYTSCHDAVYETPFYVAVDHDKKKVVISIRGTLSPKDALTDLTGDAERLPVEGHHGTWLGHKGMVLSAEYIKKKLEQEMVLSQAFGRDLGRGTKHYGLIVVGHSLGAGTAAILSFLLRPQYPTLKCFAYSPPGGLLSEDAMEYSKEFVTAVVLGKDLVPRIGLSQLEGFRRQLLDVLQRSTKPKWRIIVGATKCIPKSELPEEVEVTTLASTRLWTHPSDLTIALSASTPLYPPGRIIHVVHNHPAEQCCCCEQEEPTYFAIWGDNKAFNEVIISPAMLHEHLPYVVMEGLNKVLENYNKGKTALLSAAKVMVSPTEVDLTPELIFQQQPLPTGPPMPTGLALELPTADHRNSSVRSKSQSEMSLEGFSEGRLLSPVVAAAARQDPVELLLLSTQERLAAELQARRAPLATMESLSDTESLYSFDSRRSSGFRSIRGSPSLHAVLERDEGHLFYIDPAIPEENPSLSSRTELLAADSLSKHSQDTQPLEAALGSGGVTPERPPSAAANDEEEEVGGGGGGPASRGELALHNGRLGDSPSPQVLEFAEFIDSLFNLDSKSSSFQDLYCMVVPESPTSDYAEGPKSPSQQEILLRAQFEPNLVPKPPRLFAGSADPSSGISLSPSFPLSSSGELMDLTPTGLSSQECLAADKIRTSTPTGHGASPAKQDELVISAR
For test [7], the target named is T2, Diacylglycerol lipase-alpha (Mus musculus) (UniProt Q6WQJ1).
T2 sequence (whole entry): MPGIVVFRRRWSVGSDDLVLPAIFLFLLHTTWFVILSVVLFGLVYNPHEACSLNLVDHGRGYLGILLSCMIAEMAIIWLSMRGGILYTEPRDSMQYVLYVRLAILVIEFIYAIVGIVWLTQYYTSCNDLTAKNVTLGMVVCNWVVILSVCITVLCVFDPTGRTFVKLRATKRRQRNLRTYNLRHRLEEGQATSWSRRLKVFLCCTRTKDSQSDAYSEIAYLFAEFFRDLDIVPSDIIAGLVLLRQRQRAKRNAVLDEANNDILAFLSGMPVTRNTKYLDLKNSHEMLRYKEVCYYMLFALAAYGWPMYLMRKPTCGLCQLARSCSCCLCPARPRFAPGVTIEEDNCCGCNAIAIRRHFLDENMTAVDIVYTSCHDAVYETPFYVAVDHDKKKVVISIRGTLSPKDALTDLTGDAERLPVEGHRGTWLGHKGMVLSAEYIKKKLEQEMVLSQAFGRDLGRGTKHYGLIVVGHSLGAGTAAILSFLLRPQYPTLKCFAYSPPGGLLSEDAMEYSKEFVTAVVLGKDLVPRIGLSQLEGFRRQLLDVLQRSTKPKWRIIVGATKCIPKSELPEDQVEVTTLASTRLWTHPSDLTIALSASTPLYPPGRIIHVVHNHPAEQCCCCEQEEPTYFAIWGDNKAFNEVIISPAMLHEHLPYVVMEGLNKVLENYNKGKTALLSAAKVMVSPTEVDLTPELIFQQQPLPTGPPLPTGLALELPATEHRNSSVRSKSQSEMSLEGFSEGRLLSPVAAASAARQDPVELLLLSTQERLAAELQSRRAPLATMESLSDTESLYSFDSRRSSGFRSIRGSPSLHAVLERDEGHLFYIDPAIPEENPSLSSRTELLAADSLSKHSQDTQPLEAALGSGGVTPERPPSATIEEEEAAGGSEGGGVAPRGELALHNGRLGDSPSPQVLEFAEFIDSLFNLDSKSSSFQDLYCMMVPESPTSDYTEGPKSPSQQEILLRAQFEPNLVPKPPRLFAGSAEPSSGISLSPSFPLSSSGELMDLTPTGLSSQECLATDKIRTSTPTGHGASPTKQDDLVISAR
Description: Inhibition of DAGLalpha in mouse brain assessed as >15 average spectral count at 50 uM treated for 30 mins by ABPP-MudPIT assay. It counts as tissue-based.

Test [8] has as its target T3, Neutral cholesterol ester hydrolase 1 (Mus musculus) (UniProt Q8BLF1).
T3 sequence (whole entry): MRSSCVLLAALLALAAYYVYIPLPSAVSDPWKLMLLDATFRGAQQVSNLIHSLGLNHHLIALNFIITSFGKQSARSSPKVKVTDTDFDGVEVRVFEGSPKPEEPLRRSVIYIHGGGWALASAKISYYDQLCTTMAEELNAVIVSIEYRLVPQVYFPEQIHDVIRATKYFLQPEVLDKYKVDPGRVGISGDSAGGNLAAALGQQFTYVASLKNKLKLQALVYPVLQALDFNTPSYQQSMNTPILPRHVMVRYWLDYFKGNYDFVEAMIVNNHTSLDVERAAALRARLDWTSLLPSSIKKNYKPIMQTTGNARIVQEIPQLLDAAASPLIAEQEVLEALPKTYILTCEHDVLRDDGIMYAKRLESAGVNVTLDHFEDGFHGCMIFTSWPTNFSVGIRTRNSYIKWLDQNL
The test can be described thus: Inhibition of KIAA1363 in mouse brain at 0.01 to 100 uM treated for 30 mins by SDS-PAGE using rhodamine-tagged FP probe. Format: tissue-based. The gist of the method: as §2

Active and inactive are the calls of the source. The calls are words filed in the database; no cut-off is given here.

Sequence of Diacylglycerol lipase-beta (Homo sapiens) (Q8NCG7 whole entry): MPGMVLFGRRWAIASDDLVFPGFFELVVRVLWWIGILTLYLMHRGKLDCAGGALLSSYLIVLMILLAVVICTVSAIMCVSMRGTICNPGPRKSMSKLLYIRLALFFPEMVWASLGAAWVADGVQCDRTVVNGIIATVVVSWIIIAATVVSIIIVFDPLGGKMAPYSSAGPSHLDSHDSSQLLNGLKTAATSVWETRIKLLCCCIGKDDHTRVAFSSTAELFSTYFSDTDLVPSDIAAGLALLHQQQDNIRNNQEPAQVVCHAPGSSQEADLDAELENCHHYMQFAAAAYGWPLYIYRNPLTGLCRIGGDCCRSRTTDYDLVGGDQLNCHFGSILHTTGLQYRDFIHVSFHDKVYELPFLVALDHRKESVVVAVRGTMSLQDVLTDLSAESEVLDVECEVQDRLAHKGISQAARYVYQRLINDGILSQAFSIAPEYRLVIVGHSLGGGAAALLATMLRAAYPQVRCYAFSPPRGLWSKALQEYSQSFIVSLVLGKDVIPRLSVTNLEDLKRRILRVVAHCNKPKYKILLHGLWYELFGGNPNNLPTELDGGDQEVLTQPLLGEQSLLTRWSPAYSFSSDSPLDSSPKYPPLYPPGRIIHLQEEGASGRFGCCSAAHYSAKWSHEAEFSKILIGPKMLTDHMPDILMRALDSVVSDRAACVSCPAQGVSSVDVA
Sequence of Monoacylglycerol lipase ABHD6 (Mus musculus) (Q8R2Y0 whole entry): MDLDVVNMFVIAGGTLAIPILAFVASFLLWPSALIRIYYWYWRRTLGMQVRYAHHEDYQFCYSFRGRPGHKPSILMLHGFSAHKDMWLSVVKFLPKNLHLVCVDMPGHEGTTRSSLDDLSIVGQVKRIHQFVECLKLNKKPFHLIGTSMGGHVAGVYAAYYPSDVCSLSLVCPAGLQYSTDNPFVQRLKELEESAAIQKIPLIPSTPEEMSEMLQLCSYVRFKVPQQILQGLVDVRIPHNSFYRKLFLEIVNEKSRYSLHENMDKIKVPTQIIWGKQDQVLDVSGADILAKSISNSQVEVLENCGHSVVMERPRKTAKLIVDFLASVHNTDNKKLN

As for `CCCCCCCCCCC[C@@H](C[C@@H]1OC(=O)[C@H]1CCCCCC)OC(=O)[C@H](CC(C)C)NC=O` [ORLISTAT], the concentration for half-maximal inhibition (IC50) in test [1] is 0.05 µM; in test [3], 0.03 µM. Further, the result in test [2], in test [4], in test [5], in test [6] and in test [8] was Active. For the same compound, in test [7], the outcome was inactive.

With `O=C(NCCCCCCNC(=O)ON=C1CCCCC1)ON=C1CCCCC1`, the IC50 in test [1] is 11 µM; in test [3], 23 µM. Besides, the result in test [2], in test [4], in test [5], in test [6] and in test [8] was Active. The result in test [7] was inactive.
